One compound from ChEMBL document CHEMBL4732196, “Structural optimization towards promising β-methyl-4-acrylamido quinoline derivatives as PI3K/mTOR dual inhibitors for anti-cancer therapy: The in vitro and in vivo biological evaluation” (Eur J Med Chem, 2021) can be followed below.

The source made the active and inactive calls. The rule behind the calls is not given here.

The target of data set [1] is Ephrin type-B receptor 6 (Homo sapiens) (UniProt O15197). Kind of data set: Inhibition of human partial length EPHB6 (Q634 to P948 residues) expressed in mammalian expression system assessed as residual activity at 10 uM by kinome scan method relative to control. Put shortly: (§1)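 KINOMEscan binding assay, test compound at 10 μM against a 52-kinase panel. % Ctrl = (compound signal − positive control signal)/(negative control signal − positive control signal) × 100, with DMSO as negative control (100%) and a positive control (0%).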

The target in data set [2] is Cyclin-dependent kinase 8 (Homo sapiens) (UniProt P49336). Description: Inhibition of human partial length CDK8 (M1 to T360 residues) expressed in bacterial system assessed as residual activity at 10 uM by kinome scan method relative to control. Put shortly: as §1
A further data set relates to PC-3. Description: Growth inhibition of human PC3 cells after 72 hrs by sulforhodamine B assay. Format: functional. A general note: The SRB assay estimates cell density from bound dye.
The test system of data set [3] is U87. Description: Inhibition of PI3K in human U87MG cells assessed as suppression of phosphorylation of AKT at Ser473 residue at 25 nM after 3 hrs by Western blot analysis. Format: cell-based. Put shortly: (§2)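 U87MG cells seeded at 1×10^6 per well, incubated overnight at 37 °C, 5% CO₂, then treated at various concentrations for 3 h at 37 °C. Western blot for phospho-Akt (Ser473, Thr308), phospho-S6 (Ser235/236) and phospho-4E-BP1 (Thr37/46), with GAPDH as internal control. Bands quantified as mean ± SD, n = 3 biological replicates, versus untreated cells.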
A general note: In western blotting, separated proteins are transferred to a membrane and probed.

For data set [4], the target named is Cyclin-dependent kinase-like 1 (Homo sapiens) (UniProt Q00532). Description: Inhibition of human partial length CDKL1 (M1 to I358 residues) expressed in bacterial system assessed as residual activity at 10 uM by kinome scan method relative to control. Put shortly:
as §1

In data set [5] the target is Phosphatidylinositol 4-phosphate 5-kinase type-1 gamma (Homo sapiens) (UniProt O60331). Kind of data set: Inhibition of human full length PIP5K1C (M1 to H562 residues) expressed in bacterial expression system assessed as residual activity at 10 uM by kinome scan method relative to control. Put shortly:
as §1

Data set [6] relates to U87. Description: Inhibition of PI3K in human U87MG cells assessed as suppression of phosphorylation of AKT at Thr308 residue at 25 nM after 3 hrs by Western blot analysis. Format: cell-based. Put shortly:
as §2

Data set [7] addresses Receptor-interacting serine/threonine-protein kinase 4 (Homo sapiens) (UniProt P57078). Kind of data set: Inhibition of human partial length RIPK4 (M1 to V303 residues) expressed in mammalian expression system assessed as residual activity at 10 uM by kinome scan method relative to control. Put shortly:
(§3)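 KINOMEscan competitive binding screen at 10 μM test compound against a 52-kinase panel. Output is % Ctrl = (test signal − positive control signal)/(negative control signal − positive control signal) × 100. DMSO is the negative control (100%) and the positive control is set to 0%.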

Data set [8] has as its target Cyclin-dependent kinase 19 (Homo sapiens) (UniProt Q9BWU1). Kind of data set: Inhibition of human partial length CDK11 (M1 to N360 residues) expressed in bacterial system assessed as residual activity at 10 uM by kinome scan method relative to control. Put shortly: as §1
Data set [9] deals with Citron Rho-interacting kinase (Homo sapiens) (UniProt O14578). Kind of data set: Inhibition of human partial length CIT (M68 to E432 residues) expressed in bacterial expression system assessed as residual activity at 10 uM by kinome scan method relative to control. Put shortly: as §1
Data set [10] concerns the target Serine/threonine-protein kinase mTOR (Homo sapiens, UniProt P42345). Kind of data set: Inhibition of mTOR in human U87MG cells assessed as suppression of phosphorylation of S6 ribosomal at 25 nM after 3 hrs by Western blot analysis. The settings on record: U87.
The target in data set [11] is Serine/threonine-protein kinase PRP4 homolog (Homo sapiens) (UniProt Q13523). Description: Inhibition of human partial length PRP4 (D657 to I1007 residues) expressed in bacterial expression system assessed as residual activity at 10 uM by kinome scan method relative to control. Put shortly: as §3
The next data set concerns U-87 MG. Description: Antitumour activity against human U87MG cells xenografted in ICR nude mouse assessed as tumour growth inhibition at 60 mg/kg, po every other day for 24 days relative to control. The class given is functional, organism-based. To be noted: U-87MG ATCC, time 24.0 day. Put shortly:
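Male ICR nude mice inoculated subcutaneously with 5 × 10⁶ U87MG cells. Once tumours reached about 200 mm³, mice were randomised and dosed by oral gavage every other day for 24 days. Tumour volume (length × width² × 0.5) and body weight recorded every 4 days. Inhibition = 100 × {1 − [(final − initial volume) treated]/[(final − initial volume) vehicle]}.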

Data set [12] concerns the target Phosphatidylinositol 4,5-bisphosphate 3-kinase catalytic subunit beta isoform (Homo sapiens, UniProt P42338). Description: Inhibition of human partial length PIK3CB (P118 to S1070 residues) expressed in mammalian expression system assessed as residual activity at 10 uM by kinome scan method relative to control. Put shortly:
as §3

Data set [13] deals with Cyclin-dependent kinase 14 (Homo sapiens) (UniProt O94921). Kind of data set: Inhibition of human full length PFTK1 (M1 to H451 residues) expressed in bacterial expression system assessed as residual activity at 10 uM by kinome scan method relative to control. Put shortly:
as §1

In data set [14] the target is Mitogen-activated protein kinase 4 (Homo sapiens) (UniProt P31152). Kind of data set: Inhibition of human partial length ERK4 (M1 to L365 residues) expressed in mammalian expression system assessed as residual activity at 10 uM by kinome scan method relative to control. Put shortly:
as §1

Data set [15] deals with Phosphatidylinositol 4,5-bisphosphate 3-kinase catalytic subunit delta isoform (Homo sapiens, UniProt O00329). Kind of data set: Inhibition of PI3Kdelta (unknown origin) using PIP2 as substrate measured after 1 hr by ADP-glo assay.
In data set [16] the target is Mitogen-activated protein kinase kinase kinase 4 (Homo sapiens) (UniProt Q9Y6R4). Kind of data set: Inhibition of human partial length MAP3K4 (G1319 to E1608 residues) expressed in bacterial expression system assessed as residual activity at 10 uM by kinome scan method relative to control. Put shortly:
as §1

Data set [17] deals with Serine/threonine-protein kinase Nek10 (Homo sapiens) (UniProt Q6ZWH5). Description: Inhibition of human partial length NEK10 (L488 to R809 residues) expressed in mammalian expression system assessed as residual activity at 10 uM by kinome scan method relative to control. Put shortly: as §1
The target in data set [18] is Phosphatidylinositol 4,5-bisphosphate 3-kinase catalytic subunit gamma isoform (Homo sapiens, UniProt P48736). Description: Inhibition of recombinant human full-length His-tagged PI3Kgamma expressed in baculovirus expression system using PIP2 as substrate measured after 1 hr by ADP-glo assay. (In general: ADP-Glo turns the ADP formed in a reaction into a luminescent signal.)

A short description of data set [19]: MRT(0 to t) in Sprague-Dawley rat at 5 mg/kg, po. The settings on record: in vivo. Format: ADME, organism-based. Put shortly:
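Male Sprague-Dawley rats (n = 3) received a single 5 mg/kg oral gavage dose formulated as a suspension in 0.5% methylcellulose. Plasma concentration-time curves were recorded and mean PK parameters derived.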

The target of data set [20] is Cyclin-dependent kinase 11B (Homo sapiens) (UniProt P21127). Description: Inhibition of human partial length CDC2L1 (P353 to G692 residues) expressed in bacterial system assessed as residual activity at 10 uM by kinome scan method relative to control. Put shortly: as §1
Cyclin-dependent kinase 11B (Homo sapiens), sequence (P21127 whole entry, the tested form may be a part): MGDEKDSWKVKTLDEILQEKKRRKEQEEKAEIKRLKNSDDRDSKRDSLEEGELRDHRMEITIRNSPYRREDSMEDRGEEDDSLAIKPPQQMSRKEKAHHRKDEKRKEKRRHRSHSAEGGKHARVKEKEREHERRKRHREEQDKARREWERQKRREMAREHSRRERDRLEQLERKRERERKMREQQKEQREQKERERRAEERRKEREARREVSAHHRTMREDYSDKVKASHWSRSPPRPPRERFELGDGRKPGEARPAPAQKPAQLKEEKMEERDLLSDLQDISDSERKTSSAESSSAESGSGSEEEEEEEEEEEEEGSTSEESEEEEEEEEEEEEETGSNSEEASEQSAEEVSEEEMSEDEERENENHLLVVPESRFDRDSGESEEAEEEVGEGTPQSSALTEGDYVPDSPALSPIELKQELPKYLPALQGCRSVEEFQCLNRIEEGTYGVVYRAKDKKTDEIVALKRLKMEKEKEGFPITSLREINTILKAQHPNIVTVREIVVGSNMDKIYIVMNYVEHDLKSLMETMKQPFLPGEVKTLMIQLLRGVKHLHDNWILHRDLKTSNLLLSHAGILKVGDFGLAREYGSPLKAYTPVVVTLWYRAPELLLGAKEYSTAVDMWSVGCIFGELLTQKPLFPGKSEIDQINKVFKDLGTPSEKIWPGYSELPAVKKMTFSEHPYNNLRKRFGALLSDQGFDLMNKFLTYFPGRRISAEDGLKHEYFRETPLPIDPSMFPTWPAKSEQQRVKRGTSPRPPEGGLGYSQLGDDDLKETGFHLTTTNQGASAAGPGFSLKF

Phosphatidylinositol 4,5-bisphosphate 3-kinase catalytic subunit delta isoform, sequence (O00329 whole entry, the tested form may be a part, canonical isoform): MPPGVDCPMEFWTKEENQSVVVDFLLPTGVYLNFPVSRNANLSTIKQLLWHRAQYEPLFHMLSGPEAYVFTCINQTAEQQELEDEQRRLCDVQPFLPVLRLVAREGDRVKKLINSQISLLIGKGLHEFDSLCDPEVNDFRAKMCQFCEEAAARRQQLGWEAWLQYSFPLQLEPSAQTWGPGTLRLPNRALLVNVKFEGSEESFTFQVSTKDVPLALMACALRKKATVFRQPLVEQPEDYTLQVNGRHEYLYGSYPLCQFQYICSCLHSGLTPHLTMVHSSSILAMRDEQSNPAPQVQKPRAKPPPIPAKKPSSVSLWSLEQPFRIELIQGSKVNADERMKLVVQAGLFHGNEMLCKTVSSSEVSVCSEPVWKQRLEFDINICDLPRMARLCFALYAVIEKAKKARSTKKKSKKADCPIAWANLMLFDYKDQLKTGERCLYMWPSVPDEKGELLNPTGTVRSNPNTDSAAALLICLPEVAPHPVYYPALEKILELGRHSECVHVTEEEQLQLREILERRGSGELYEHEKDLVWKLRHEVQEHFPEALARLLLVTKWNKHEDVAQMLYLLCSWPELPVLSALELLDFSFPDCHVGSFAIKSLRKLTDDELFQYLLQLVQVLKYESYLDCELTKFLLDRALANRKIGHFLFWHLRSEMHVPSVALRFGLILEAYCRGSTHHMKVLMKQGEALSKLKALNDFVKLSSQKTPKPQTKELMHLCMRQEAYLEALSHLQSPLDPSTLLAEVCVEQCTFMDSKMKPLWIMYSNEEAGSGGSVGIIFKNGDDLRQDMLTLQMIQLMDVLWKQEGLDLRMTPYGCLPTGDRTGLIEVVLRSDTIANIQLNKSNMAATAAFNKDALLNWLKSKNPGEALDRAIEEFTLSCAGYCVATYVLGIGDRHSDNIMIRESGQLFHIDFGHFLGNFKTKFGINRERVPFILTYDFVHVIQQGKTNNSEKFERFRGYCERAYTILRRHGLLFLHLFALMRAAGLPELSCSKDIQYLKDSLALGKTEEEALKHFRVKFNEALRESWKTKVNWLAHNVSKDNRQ
Phosphatidylinositol 4-phosphate 5-kinase type-1 gamma (Homo sapiens), sequence (O60331 whole entry, the tested form may be a part): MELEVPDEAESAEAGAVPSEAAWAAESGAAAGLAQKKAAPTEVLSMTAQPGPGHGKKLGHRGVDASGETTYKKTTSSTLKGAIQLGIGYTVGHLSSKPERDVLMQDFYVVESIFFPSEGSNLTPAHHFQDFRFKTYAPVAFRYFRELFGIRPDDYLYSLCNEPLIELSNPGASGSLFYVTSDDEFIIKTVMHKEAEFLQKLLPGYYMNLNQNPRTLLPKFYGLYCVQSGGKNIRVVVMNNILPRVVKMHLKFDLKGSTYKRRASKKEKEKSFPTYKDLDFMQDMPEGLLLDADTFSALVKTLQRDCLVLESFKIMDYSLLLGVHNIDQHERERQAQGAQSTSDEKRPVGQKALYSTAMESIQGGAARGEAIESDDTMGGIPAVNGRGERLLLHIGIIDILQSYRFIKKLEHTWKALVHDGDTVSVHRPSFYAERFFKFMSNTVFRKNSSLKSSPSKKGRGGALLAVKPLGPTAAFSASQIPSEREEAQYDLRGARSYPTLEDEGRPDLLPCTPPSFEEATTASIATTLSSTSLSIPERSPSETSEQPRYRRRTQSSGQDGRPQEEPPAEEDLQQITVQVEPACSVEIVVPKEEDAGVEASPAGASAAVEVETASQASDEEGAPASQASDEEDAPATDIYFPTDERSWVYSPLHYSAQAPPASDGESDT
Citron Rho-interacting kinase (Homo sapiens), sequence (O14578 whole entry, the tested form may be a part): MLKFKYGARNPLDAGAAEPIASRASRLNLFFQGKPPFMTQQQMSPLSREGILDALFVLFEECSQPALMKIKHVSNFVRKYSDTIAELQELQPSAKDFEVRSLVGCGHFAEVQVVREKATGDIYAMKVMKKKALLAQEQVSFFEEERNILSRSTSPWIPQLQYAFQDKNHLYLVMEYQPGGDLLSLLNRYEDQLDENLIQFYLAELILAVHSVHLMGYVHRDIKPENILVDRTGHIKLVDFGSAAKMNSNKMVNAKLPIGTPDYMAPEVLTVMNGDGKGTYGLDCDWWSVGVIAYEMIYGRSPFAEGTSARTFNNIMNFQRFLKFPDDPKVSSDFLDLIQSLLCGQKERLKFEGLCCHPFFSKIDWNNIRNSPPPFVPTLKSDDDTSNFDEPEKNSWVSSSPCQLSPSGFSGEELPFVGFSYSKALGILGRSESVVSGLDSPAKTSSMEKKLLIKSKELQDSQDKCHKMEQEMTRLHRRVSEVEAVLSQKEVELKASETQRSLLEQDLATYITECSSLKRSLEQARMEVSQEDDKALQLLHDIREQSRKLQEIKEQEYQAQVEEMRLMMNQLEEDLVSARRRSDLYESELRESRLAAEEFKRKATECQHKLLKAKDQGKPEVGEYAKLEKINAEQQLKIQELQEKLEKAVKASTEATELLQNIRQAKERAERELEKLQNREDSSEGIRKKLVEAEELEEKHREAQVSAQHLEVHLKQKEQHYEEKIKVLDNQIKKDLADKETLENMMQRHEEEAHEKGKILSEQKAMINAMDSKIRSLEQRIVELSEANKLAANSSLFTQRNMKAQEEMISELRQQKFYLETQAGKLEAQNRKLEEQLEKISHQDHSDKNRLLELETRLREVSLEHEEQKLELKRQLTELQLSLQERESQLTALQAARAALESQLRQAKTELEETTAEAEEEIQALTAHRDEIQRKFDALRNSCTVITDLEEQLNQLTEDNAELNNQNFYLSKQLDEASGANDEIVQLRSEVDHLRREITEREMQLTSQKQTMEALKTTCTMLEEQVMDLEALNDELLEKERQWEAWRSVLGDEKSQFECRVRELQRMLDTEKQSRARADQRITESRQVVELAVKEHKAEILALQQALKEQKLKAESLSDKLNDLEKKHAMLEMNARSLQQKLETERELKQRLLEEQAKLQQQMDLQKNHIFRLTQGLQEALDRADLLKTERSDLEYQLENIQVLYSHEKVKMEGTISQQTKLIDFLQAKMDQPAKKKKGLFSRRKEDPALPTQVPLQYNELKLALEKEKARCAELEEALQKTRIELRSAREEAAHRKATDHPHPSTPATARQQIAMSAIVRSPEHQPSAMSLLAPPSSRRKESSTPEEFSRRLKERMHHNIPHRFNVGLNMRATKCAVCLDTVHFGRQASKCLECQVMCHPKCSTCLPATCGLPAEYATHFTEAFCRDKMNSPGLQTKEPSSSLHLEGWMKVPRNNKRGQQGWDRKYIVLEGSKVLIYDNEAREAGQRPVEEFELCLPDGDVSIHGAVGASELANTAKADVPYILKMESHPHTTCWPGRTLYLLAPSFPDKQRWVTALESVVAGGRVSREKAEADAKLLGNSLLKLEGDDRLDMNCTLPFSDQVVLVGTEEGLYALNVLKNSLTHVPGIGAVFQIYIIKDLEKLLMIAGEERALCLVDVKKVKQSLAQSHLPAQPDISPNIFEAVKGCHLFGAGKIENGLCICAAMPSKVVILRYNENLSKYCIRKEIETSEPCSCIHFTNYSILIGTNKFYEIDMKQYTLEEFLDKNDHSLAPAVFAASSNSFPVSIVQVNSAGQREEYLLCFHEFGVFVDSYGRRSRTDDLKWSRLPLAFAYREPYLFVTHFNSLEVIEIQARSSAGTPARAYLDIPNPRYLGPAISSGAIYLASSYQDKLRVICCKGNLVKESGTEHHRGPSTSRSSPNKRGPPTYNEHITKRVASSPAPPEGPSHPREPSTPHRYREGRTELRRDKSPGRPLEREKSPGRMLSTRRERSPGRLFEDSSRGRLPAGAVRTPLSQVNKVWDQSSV
Cyclin-dependent kinase-like 1 (Homo sapiens), sequence (Q00532 whole entry, the tested form may be a part): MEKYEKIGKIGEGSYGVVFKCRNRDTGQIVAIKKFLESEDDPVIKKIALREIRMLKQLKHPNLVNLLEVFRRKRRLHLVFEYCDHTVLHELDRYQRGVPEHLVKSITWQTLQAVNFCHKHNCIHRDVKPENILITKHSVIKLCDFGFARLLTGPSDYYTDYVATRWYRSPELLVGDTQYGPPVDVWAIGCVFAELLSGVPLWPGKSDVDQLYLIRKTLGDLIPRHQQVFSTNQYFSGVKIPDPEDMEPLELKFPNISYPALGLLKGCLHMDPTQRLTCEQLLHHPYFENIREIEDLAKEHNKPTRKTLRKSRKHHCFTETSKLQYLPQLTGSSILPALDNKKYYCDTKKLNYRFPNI

As usually defined, the GI50 is the concentration that inhibits growth by half. A word on the IC50: it is the concentration that inhibits the measured activity by half. A word on the MRT last: it is a mean duration of stay, worked out from the concentration-time curve. With `COc1ncc(-c2ccc3nccc(/C(C)=C/C(=O)N4CCN(C)CC4)c3c2)cc1NS(=O)(=O)c1ccc(F)cc1F`, the Activity worked out at 11% in [1]; 96% in data set [2]; 82% in data set [4]; 35% in data set [5]; 82% in data set [7]; 95% in data set [8]. For the same compound, the Activity stood at 71% in [9]; 100% in data set [11]; 0% in data set [12]; 78% in data set [13]; 100% in [14]; 92% in [16]. Further, the Activity turned out to be 61% in data set [17] and 93% in [20]. This compound also yielded a 50% growth inhibitory concentration (GI50) in the data set on PC-3 of 360 nM. In addition, the inhibition entry (with U87 [3]; in the data set with U87 [6]; in data set [10]) was “Active” each time. For the same compound, the TGI result in the data set with U-87 MG was “Active”. For the same compound, the IC50 in data set [15] and in data set [18] was 1.3 nM throughout. In data set [19], this compound had an MRT last of 1.9 h.
